The values below come from ChEMBL document CHEMBL1250492, “Development of isoniazid-NAD truncated adducts embedding a lipophilic fragment as potential bi-substrate InhA inhibitors and antimycobacterial agents” (Eur J Med Chem, 2010).

The structures appear in SMILES notation. Several values for one entry are separate records, joined by “and”; a condition that tells them apart may be missing. Equal entries are not always repeated. Some results are limits rather than exact numbers.

The target of assay [1] is T1, Enoyl-[acyl-carrier-protein] reductase [NADH] (Mycobacterium tuberculosis) (UniProt P9WGR1).
T1 sequence (whole entry): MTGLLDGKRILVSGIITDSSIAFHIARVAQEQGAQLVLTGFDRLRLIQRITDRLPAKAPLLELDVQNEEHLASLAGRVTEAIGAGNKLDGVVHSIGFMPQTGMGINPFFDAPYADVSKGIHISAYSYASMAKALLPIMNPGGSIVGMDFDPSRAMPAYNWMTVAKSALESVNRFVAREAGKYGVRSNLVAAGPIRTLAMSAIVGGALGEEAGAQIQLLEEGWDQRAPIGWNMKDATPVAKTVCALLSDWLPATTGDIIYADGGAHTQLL
As to the kind of experiment: Inhibition of Mycobacterium tuberculosis InhA expressed in Escherichia coli at 100 uM after 5 mins. In outline:
(§1)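 Recombinant M. tuberculosis InhA, E. coli-expressed and purified, at 70 nM. Pre-incubated with compound for 5 min or 2 h in 30 mM PIPES, 150 mM NaCl, pH 6.8, 25 °C, with 0.5% final DMSO. The reaction was started with trans-2-decenoyl-CoA plus NADH and followed by NADH oxidation at 340 nm, 25 °C. Initial rates were compared with a ligand-free control, giving % inhibition. Run in triplicate.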

In assay [2] the test system is Mycolicibacterium smegmatis. The experiment in a line: Antimycobacterial activity against Mycobacterium smegmatis after 24 hrs by MTT assay. It is filed as functional, organism-based. In a few lines: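 MTT (1 mg/ml solution) was then added for a further 24 h, followed by DMF:20% SDS (1:2) solubilization and A570 reading. MIC is the lowest concentration blocking visible growth, and IC50 was fitted by non-linear regression. DMSO stocks were at 100× the top concentration. Isoniazid served as positive control.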
A general note: Tetrazolium dyes change colour on reduction, which living cells bring about.

Assay [3] has as its system Mycobacterium tuberculosis. The experiment in a line: Antimycobacterial activity against Mycobacterium tuberculosis after 24 hrs by MTT assay. In kind it is functional, organism-based. In outline: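 MTT was then added for a further 24 h, followed by DMF:20% SDS (1:2) solubilisation and A570 read-out. MIC was the lowest concentration stopping visible growth versus untreated bacilli. IC50 came from non-linear regression. DMSO stocks were at 100× the top concentration.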

Assay [4] deals with T1, Enoyl-[acyl-carrier-protein] reductase [NADH] (Mycobacterium tuberculosis). As to the kind of experiment: Inhibition of Mycobacterium tuberculosis InhA expressed in Escherichia coli at 10 uM after 5 mins. In outline: as §1
Assay [5] has the same target. As to the kind of experiment: Inhibition of Mycobacterium tuberculosis InhA expressed in Escherichia coli at 20 uM after 2 hrs. In a few lines:
as §1

Assay [6] has the same target. The experiment in a line: Inhibition of Mycobacterium tuberculosis InhA expressed in Escherichia coli at 20 uM after 5 mins. In outline: as §1
Assay [7] shares this target. As to the kind of experiment: Inhibition of Mycobacterium tuberculosis InhA expressed in Escherichia coli at 10 uM after 2 hrs. In a few lines: as §1
Assay [8] has the same target. As to the kind of experiment: Inhibition of Mycobacterium tuberculosis InhA expressed in Escherichia coli at 1 uM after 2 hrs.
For assay [9] the target is unchanged. As to the kind of experiment: Inhibition of Mycobacterium tuberculosis InhA expressed in Escherichia coli at 1 uM after 5 mins.
Assay [10] shares this target. As to the kind of experiment: Inhibition of Mycobacterium tuberculosis InhA expressed in Escherichia coli at 100 uM after 2 hrs. In a few lines: as §1
[11] abbreviates: Mycolicibacterium smegmatis, 24 h.

For orientation: inhibition means the change of the read-out against control, counted positive when it falls. Lower therefore signals a response near the control. In assay [1], `CCCCCCCCCCCCOc1cccc(C(=O)C2C=CN(CC(=O)OCCCO)C=C2C(N)=O)c1` (centres undefined) yielded an inhibition of 3%.

The molecule `CCCCCCCCCCCCOc1cccc(C2(O)NC(=O)c3c[n+](CC(=O)OCC)ccc32)c1` (centres undefined) registered an inhibition in assay [1] of 35%.

Broadly, the IC50 is the concentration that gives 50% inhibition. Turning to `CCCCCCCCCCCCc1cccc(C2(O)NC(=O)c3cnccc32)c1` (centres undefined), the half-inhibitory concentration (IC50) is 78 µM in assay [2], 47 µM in [2] (setting [11]) and 9.8 µM in [3]. For the same molecule, the inhibition in assay [1] was 4%.

For the molecule `O=C1NC(O)(c2cccc(O)c2)c2ccncc21` (centres undefined), in [2] (setting [11]), the midpoint of inhibition, the IC50, lay at 300 µM. In assay [1], this molecule showed an inhibition of 17%.

In the case of `NNC(=O)c1ccncc1` [ISONIAZID], the half-inhibitory concentration (IC50) in assay [2] is 7.8 µM and 39 µM; in assay [3] it was under 0.3 µM.

`CCCCCCCCCCCCOc1cccc(C(=O)C2C=CN(CC(=O)OCC)C=C2C(N)=O)c1` (centres undefined) gave an inhibition in [1] of 6%.

For `CCCCCCCCCCCCc1cccc(C2(O)NC(=O)c3c[n+](CC(=O)OCC)ccc32)c1` (centres undefined), the IC50 is 3.2 µM and 9.8 µM in assay [2]; 39 µM in assay [3]. The inhibition in assay [4] came to 19%; in [1], 91%; in [5], 28%; in [6], 40%.

For `O=C1NC(O)(c2cccc(Br)c2)c2ccncc21` (centres undefined), in assay [2] (setting [11]), the IC50 was over 5000 µM. The molecule also had an inhibition in [1] of 20%.

In the case of `CCCCCCCCc1cccc(C2(O)NC(=O)c3cnccc32)c1` (centres undefined), the IC50 in assay [2] was 4.5 µM and 19.5 µM; in assay [3], 19.5 µM. The molecule further showed an inhibition in assay [1] of 9%.

For the molecule `C=CCOc1cccc(C2(O)NC(=O)c3cnccc32)c1` (centres undefined), the IC50 in assay [2] (setting [11]) amounted to 1300 µM. In addition, the inhibition in assay [1] is 23%.

In [2] (setting [11]), `CCCCCCCCCc1ccc(-c2cccc(C3(O)NC(=O)c4cnccc43)c2)cc1` (centres undefined) yielded an IC50 of 1800 µM. In addition, the inhibition in [1] was determined as 17%.

In the case of `NC(=O)C1=CN([C@@H]2O[C@H](COP(=O)(O)OP(=O)(O)OC[C@H]3O[C@@H](n4cnc5c(N)ncnc54)[C@H](O)[C@@H]3O)[C@@H](O)[C@H]2O)C=C[C@@H]1C(=O)c1ccncc1`, the inhibition was 97% in [7], 87% in [8], 92% in [4] and 67% in assay [9].

For the molecule `CCCCCCCCCCCCOc1cccc(C2(O)NC(=O)c3c[n+](CC(=O)OCCCO)ccc32)c1` (centres undefined), the inhibition in [1] was 30%.

Turning to `CCCCCCCCCCCCOc1cccc(C2(O)NC(=O)c3cnccc32)c1` (centres undefined), the inhibition in [10] amounted to 80%; in assay [1], 41%. The IC50 in assay [2] is 68 µM and 156 µM; in [3], 156 µM.

With `CCCCCCCCCCCCc1cccc(C(=O)C2C=CN(CC(=O)OCC)C=C2C(N)=O)c1` (centres undefined), the IC50 in assay [2] was 9.8 µM; in assay [2] (setting [11]), 5.3 µM; in [3], 9.8 µM. This molecule also yielded an inhibition in [4] of 25%.
